Test results published in article PMC6434473 (Cell Transplantation, 2018).
“Also recorded” adds a separate entry of the source.

Key:
[1] = tested on: HSCs; conditions: clinical studies; cited from earlier work
[2] = tested on: CXCR4-dependent HIV-1 strains; conditions: cited from earlier work
[3] = tested on: CXCR7; assay: SDF-1α-induced phosphorylation of Akt and Erk in CXCR7-transfected CHO cells; format: cell-based, human; conditions: Western blotting; for effect on SDF-1α-induced Akt phosphorylation: peptides with SDF-1α
Procedure, shortened: (§1)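 CHO cells were stably transfected with pcDNA3-hCXCR4 or pcDNA3-hCXCR7, selected in G418 (1.2 mg/mL) and single-cell cloned; the CXCR4 line was also FACS-sorted. After SDF-1α exposure, cells were lysed 30 min on ice (Tris/NaCl/EGTA/deoxycholate/Triton/SDS, pH 7.2, plus phosphatase/protease inhibitors). Blots: BCA-matched protein, 8% SDS-PAGE, nitrocellulose, primary antibodies overnight at 4°C, HRP secondary 1 h at room temperature, chemiluminescent detection.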

[4] = tested on: C3H/HeJ mice; assay: Mobilization of hematopoietic progenitor cells to the blood; format: in vivo, mouse; conditions: subcutaneous, 1 h; for mobilization of BFU-E from the bone marrow to the blood / mobilization of CFU-GEMM from the bone marrow to the blood / mobilization of CFU-GM from the bone marrow to the blood: 7-day culture in MethoCult GF M3434; for mobilization of HPCs from the bone marrow to the peripheral blood: vs vehicle control (P < 0.01), monovalent peptide 37.5 and 150 mg/kg, bivalent peptide 57.5 and 230 mg/kg, mean of at least three independent experiments
Procedure, shortened: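 C3H/HeJ mice received vehicle or peptide subcutaneously. After 1 h, peripheral blood was drawn into heparin-treated tubes and red cells were lysed with ammonium chloride. Cells were grown in MethoCult GF M3434 for 7 days in humidified 5% CO2. CFU-GM, BFU-E and CFU-GEMM colonies were counted.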

[5] = tested on: human CXCR4; assay: SDF-1α-induced phosphorylation of Akt and Erk in CXCR4-transfected CHO cells; format: cell-based; conditions: SDF-1α 12.5 nM
Procedure, shortened: as §1

[6] = tested on: CXCR4; conditions: HEK293 cells that stably expressed CXCR4; cited from earlier work
[7] = tested on: CXCR7; conditions: cited from earlier work
[8] = tested on: wild-type CHO cells; assay: SDF-1α-induced phosphorylation of Akt in wild-type CHO cells; format: cell-based, Chinese hamster; conditions: SDF-1α 12.5 nM, Western blotting
Procedure, shortened: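 Untransfected CHO cells were treated with SDF-1α (12.5 nM), then lysed 30 min on ice in pH 7.2 Tris/NaCl/EGTA/deoxycholate/Triton/SDS buffer with phosphatase/protease inhibitors. Lysates were cleared at 17,000 g, 15 min, 4°C. BCA-matched protein ran on 8% SDS-PAGE onto nitrocellulose, blocked with milk or BSA in TBST. Probing: primary overnight at 4°C, HRP secondary 1 h at room temperature, chemiluminescence.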

[9] = SDF-1α 12.5 nM, 5, 15, 30, 45, 60 minutes

c1cc(CN2CCCNCCNCCCNCC2)ccc1CN1CCCNCCNCCCNCC1 [AMD3100]
mobilization of HSCs to the peripheral blood [1]: rapid mobilization of HSCs to the peripheral blood

LGASWHRPDK [DV3]
anti-HIV entry activity [2]: anti-HIV entry activity

LGASWHRPDKCCLGYQKRPLP [DV1]
effect on SDF-1α-induced Akt phosphorylation [3]: slight effect; also recorded: little or no effect | effect on SDF-1α-induced Akt phosphorylation ([3]; listed as DV-1): little inhibitory effects | anti-HIV entry activity [2]: anti-HIV entry activity | mobilization of BFU-E from the bone marrow to the blood [4]: strongly induced rapid mobilization | mobilization of CFU-GEMM from the bone marrow to the blood [4]: strongly induced rapid mobilization | mobilization of CFU-GM from the bone marrow to the blood [4]: strongly induced rapid mobilization | mobilization of HPCs from the bone marrow to the peripheral blood [4]: strong mobilization of HPCs

LGASWHRPDKCCLGYQKRPLPK [HC4319]
effect on SDF-1α-induced Akt phosphorylation [3]: little inhibitory effects; also recorded: little or no effect | inhibitory effect on phosphorylation of Akt compared with DV1 ([5]; 30 μM, bivalent vs monovalent): more potent inhibitory effect | inhibitory effect on phosphorylation of Erk compared with DV1 ([5]; 30 μM, bivalent vs monovalent): more potent inhibitory effect | CXCR4 binding potency compared with the monomeric counterparts DV1 and DV3 [6]: much more potent | mobilization of BFU-E from the bone marrow to the blood [4]: strongly induced rapid mobilization | mobilization of CFU-GEMM from the bone marrow to the blood [4]: strongly induced rapid mobilization | mobilization of CFU-GM from the bone marrow to the blood [4]: strongly induced rapid mobilization | mobilization of HPCs from the bone marrow to the peripheral blood [4]: strong mobilization of HPCs

LGASWHRPDKCCLGYQKRPLPQVL LSSWYPTSQLCSKPGVIFLTKRGRQ VCADKSKDWVKKLMQQLPVTAR [vMIP-II]
inhibition of HIV-1 entry ([2]; vMIP-II binding to CXCR4 or CCR5): inhibitory effect on HIV-1 entry

SDF-1α: specific ligand of CXCR4
induction of Akt phosphorylation [3, 9]: only Akt phosphorylation was observed consistently from 5 to 60 minutes; also recorded: only weak phosphorylation of Akt | induction of Erk phosphorylation [3, 9]: no phosphorylation changes were observed for Erk | induction of phosphorylation of Akt ([5]; Western blotting): induced the phosphorylation of Akt and Erk significantly | induction of phosphorylation of Erk ([5]; Western blotting): induced the phosphorylation of Akt and Erk significantly | affinity for CXCR7 compared with CXCR4 [7]: higher | induction of Akt phosphorylation [8]: no changes in Akt phosphorylation
